From EPA's CvTdb concentration-time database

Tests used:
human [1] = assay: concentration in expired air after dosing; negative times count back from the end of exposure; details: dosed: dichloromethane, inhalation, duration: 6 hr, male
How it was run: (§1)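 Data points giving concentration or amount against time came from published in vivo toxicokinetic studies and from two structured collections. PubMed searching, classifier screening and manual review located the studies. Most points were digitised from plot screenshots using WebPlotDigitizer, the rest were copied from tables, and all keep their reported units.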

human [2] = assay: concentration in blood after dosing; negative times count back from the end of exposure; details: inhalation, duration: 4 hr
How it was run: as §1

rat [3] = assay: concentration in expired air after dosing; details: dosed: hexachloroethane, 53.3 ppm, inhalation, duration: 6 hr
rat [4] = assay: concentration in expired air after dosing; details: dosed: hexachloroethane, 53.3 ppm, inhalation, duration: 6 hr; remark: listed apart in the source
rat [5] = assay: concentration in blood after dosing; negative times count back from the end of exposure; details: inhalation
dog = assay: concentration in blood after dosing; negative times count back from the end of exposure; details: dosed: tetrachloroethylene, inhalation, duration: 4 hr, male, beagle
How it was run: as §1

[C-]#[O+] [carbon monoxide]
concentration in expired air [ppm], human [1]
Details | 100 ppm | 350 ppm
0.083 h | 17.1 | 34.6
0.25 h | 16.2 | 32.5
0.5 h | 15.8 | 32.6
1 h | 15.7 | 33.3
1.5 h | 14.9 | 32.3
2 h | 14.6 | 30.9
3 h | 11.8 | 26.8
4 h | 10.8 | 25.1
6 h | 10 | 21.2
8 h | 9.1 | 16.9
16 h | 6.8 | 11.8
24 h | 4.3 | 5.6

concentration in expired air [ppm], human [1], during exposure
Details | -36 s | -6 h | -5.75 h | -5.5 h | -5 h | -4.5 h | -4 h | -3 h | -2 h | -1 h
100 ppm | 16.8 | 3.8 | 5.3 | 5.8 | 7 | 8.1 | 9 | 10.7 | 13.1 | 15.3
350 ppm | 36.1 | 4.2 | 6.5 | 7.6 | 10.5 | 13.3 | 16.1 | 20.9 | 25.9 | 31.1

CCO [ethanol]
concentration in blood [ng/mL], human [2], dosed: ethanol
Details | female | male
0.4897 h, 125 ppm | 60 | 62.3
0.4897 h, 250 ppm | – | 101
0.4897 h, 450 ppm | 158 | 201
0.4966 h, 750 ppm | 299 | 227
0.4966 h, 1000 ppm | 571 | 267
0.9954 h, 250 ppm | 74.2 | 67.1
1.002 h, 125 ppm | 42.9 | 40.8
1.002 h, 450 ppm | 101 | 112
1.002 h, 750 ppm | 153 | 94
1.002 h, 1000 ppm | 248 | 142

concentration in blood [ng/mL], human [2], dosed: ethanol, during exposure
Details | -33 s | -8 s | -4 h | -3.002 h | -2.995 h | -1.007 h | -1 h
125 ppm, female | – | 179 | 35.6 | 165 | – | – | 158
125 ppm, male | – | 196 | 36.9 | 165 | – | – | 196
250 ppm, female | 451 | – | 78.9 | 374 | – | 445 | –
250 ppm, male | – | – | 42.9 | 468 | – | 457 | –
450 ppm, female | 1000 | – | 52.4 | 851 | – | – | 1000
450 ppm, male | 1090 | – | – | 851 | – | – | 905
750 ppm, female | – | 1620 | 65.5 | – | 1430 | – | 1860
750 ppm, male | – | 2060 | – | – | 1770 | – | 1510
1000 ppm, female | 2640 | – | 133 | – | 2300 | – | 2510
1000 ppm, male | 2920 | – | – | – | 2810 | – | 2360

ClC(Cl)(Cl)C(Cl)(Cl)Cl [hexachloroethane]
concentration in expired air [ng/mL]
Details | rat [3] | rat [4]
0.2509 h | – | 96.3
0.7326 h | – | 55.5
0.8034 h | 73.1 | –
0.9876 h | 51.1 | 48.8
1.498 h | – | 49.2
1.653 h | 36.3 | –
1.979 h | 26.3 | –
2.489 h | 24.2 | 27.8
2.985 h | – | 19.8
3.509 h | 17.9 | –
4.983 h | 10.9 | 15.7
5.975 h | – | 15.4
5.989 h | 10.1 | –
7.236 h | 9.9 | –
7.986 h | 8.23 | 7.51
8.978 h | 7.36 | 6.78
9.998 h | 6.12 | 5.85
29.5 min | 79.4 | –

CCCCCC [n-hexane]
rat [5], dosed: n-hexane, 3000 ppm, duration: 6 hr
Details | concentration in blood [ng/mL]
0.4718 h | 2220
0.9831 h | 1920
1.99 h | 1370
4.003 h | 65.6
5.974 h | 42.2
7.994 h | 59.3
29 s | 8420

rat [5], dosed: n-hexane, 3000 ppm, duration: 6 hr, during exposure
Details | concentration in blood [ng/mL]
-6 h | 20.3
-5.509 h | 7900
-5.025 h | 8530
-4.008 h | 9820
-3.002 h | 9010
-2.005 h | 9720

CCCCCCCCC [nonane]
rat [5], dosed: nonane, duration: 4 hr
Details | concentration in blood [µg/g]
-83 s, 100 ppm, Fischer-344, during exposure | 0.892
-71 s, 500 ppm, Fischer-344, during exposure | 4.34
-56 s, 1000 ppm, Fischer-344, during exposure | 16.8
-3.501 h, 500 ppm, Fischer-344, during exposure | 2.02
-3.496 h, 1000 ppm, Fischer-344, during exposure | 7.04
-3.494 h, 100 ppm, Fischer-344, during exposure | 0.434
-3.003 h, 100 ppm, Fischer-344, during exposure | 0.523
-2.994 h, 1000 ppm, Fischer-344, during exposure | 6.96
-2.988 h, 500 ppm, Fischer-344, during exposure | 2.21
-2.014 h, 1000 ppm, Fischer-344, during exposure | 15.4
-2.009 h, 100 ppm, Fischer-344, during exposure | 0.518
-2.007 h, 500 ppm, Fischer-344, during exposure | 3.72
-1.02 h, 1000 ppm, Fischer-344, during exposure | 17.2
-1.016 h, 100 ppm, Fischer-344, during exposure | 0.672
-1.013 h, 500 ppm, Fischer-344, during exposure | 3.57
0.1362 h, 1000 ppm, Fischer-344 | 11
0.1413 h, 100 ppm, Fischer-344 | 0.367
0.1425 h, 500 ppm, Fischer-344 | 2.81
0.2276 h, 100 ppm, Fischer-344 | 0.309
0.2331 h, 1000 ppm, Fischer-344 | 9.37
0.2405 h, 500 ppm, Fischer-344 | 1.93
0.4818 h, 1000 ppm, Fischer-344 | 5.11
0.4859 h, 100 ppm, Fischer-344 | 0.209
0.4867 h, 500 ppm, Fischer-344 | 1.77
0.9803 h, 500 ppm, Fischer-344 | 1.17
0.9804 h, 100 ppm, Fischer-344 | 0.115
0.9849 h, 1000 ppm, Fischer-344 | 4.34
1.969 h, 100 ppm, Fischer-344 | 0.0382
1.99 h, 500 ppm, Fischer-344 | 0.41
1.992 h, 1000 ppm, Fischer-344 | 2.37
2.984 h, 500 ppm, Fischer-344 | 0.368
2.985 h, 100 ppm, Fischer-344 | 0.0308
2.999 h, 1000 ppm, Fischer-344 | 1.47
3.992 h, 100 ppm, Fischer-344 | 0.0196
3.997 h, 1000 ppm, Fischer-344 | 0.691
4.002 h, 500 ppm, Fischer-344 | 0.255
198 s, 100 ppm, Fischer-344 | 0.432
217 s, 1000 ppm, Fischer-344 | 13.7
239 s, 500 ppm, Fischer-344 | 3.73

ClC(Cl)=C(Cl)Cl [tetrachloroethylene]
dog
Details | concentration in blood [ng/mL]
2.446 h, 142 ppm | 696
2.79 h, 72 ppm | 345
18.14 h, 72 ppm | 371
18.34 h, 142 ppm | 848
42.06 h, 72 ppm | 352
42.32 h, 142 ppm | 798
67.19 h, 72 ppm | 315
67.21 h, 142 ppm | 681
91.19 h, 72 ppm | 262
92.53 h, 142 ppm | 603
139.29 h, 72 ppm | 166
139.47 h, 142 ppm | 405
163.11 h, 72 ppm | 135
163.12 h, 142 ppm | 314

dog, during exposure
Details | concentration in blood [ng/mL]
-227 s, 72 ppm | 200
-0.3342 h, 142 ppm | 516

human [2], dosed: tetrachloroethylene, 144 ppm, male
Details | concentration in blood [ng/mL]
2.478 h | 601
18.43 h | 752
42.35 h | 705
67.23 h | 618
92.18 h | 515
139.2 h | 334
163.09 h | 271

Details | concentration in blood [ng/mL]
human [2], -0.3835 h, dosed: tetrachloroethylene, 144 ppm, male, during exposure | 484
